Measurements taken from the array DNA melting data of Ke et al. (doi:10.1101/2024.01.08.574731).

Key:
[1] = melting temperature; fluorescence melt of hairpins on a sequencing array, two-state fit, raised by 9.35 °C to match UV melts; conditions: sodium 0.088 M
How it was run: (§1)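 To match UV melts, fitted temperatures were raised by 9.35 °C. These fits were bootstrapped two-state models that gave melting temperature and folding enthalpy, combined by inverse variance over four replicates. The input was normalised Cy3 fluorescence of library hairpins with annealed Cy3 and quencher oligos on a sequenced MiSeq flow cell, imaged in 50 mM Na-HEPES pH 8.0, 25 mM NaCl in 2.5 °C steps up to 60 °C.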

[2] = folding enthalpy; higher = less favourable; fluorescence melt of hairpins on a sequencing array, two-state fit; conditions: sodium 0.088 M
How it was run: as §1

| Sequence | Tm [1] | folding enthalpy [2] |
| --- | --- | --- |
| GAATAAGGAAACTTATTC (((((((....))))))) | 44.6 °C | -33.5 kcal/mol |
| GCTACGCGAAAGCATTGC ((.(.((....)).).)) | 38.7 °C | -12.7 kcal/mol |
| GCCTGAGGAAACCCAGGC (((((.(....).))))) | 53.2 °C | -36.5 kcal/mol |
| GACGGGCGAAAGCCGGTC (((.(((....))).))) | 65.5 °C | -25.9 kcal/mol |
| GAAAGCGAAAGCTCATTC ((((((....)))..))) | 23.9 °C | -8.68 kcal/mol |
| GAGCTAGGAAACTGGCTC ((((.((....)).)))) | 51.9 °C | -36.2 kcal/mol |
| GATGGGGGAAACCTCGTC ((.(.((....)).).)) | 33.2 °C | -20 kcal/mol |
| GCAGAGGGAAACCTCCGC ((.((((....)))).)) | 44.7 °C | -26 kcal/mol |
| GCACCGGGAAACTGGTGC (((((.(....).))))) | 61.2 °C | -41 kcal/mol |
| GACTGCGAAAGCATTGTC ((((((....)))..))) | 42 °C | -10.4 kcal/mol |
| GATCGATGTCTCGATC ((((((....)))))) | 51.5 °C | -39 kcal/mol |
| GGCACAACGAAAGTTGCC (((..(((....)))))) | 44.2 °C | -16.4 kcal/mol |
| GTCTTAGAAATAAGAC ((((((....)))))) | 43.4 °C | -26.5 kcal/mol |
| GAGTGGGCGAAAGCCCTC (((..(((....)))))) | 34 °C | -8.27 kcal/mol |
| GATCAAGAGCTTGATC ((((((....)))))) | 42.2 °C | -38.2 kcal/mol |
| GGAACTGGAAACGGTTTC (.(((.(....).))).) | 30.4 °C | -17.9 kcal/mol |
| GGTCCCCGAAAGGGTACC (((.(((....))).))) | 53.3 °C | -24.1 kcal/mol |
| GTTGGTCGAAAGACTAAC (((.(((....))).))) | 50.9 °C | -25.9 kcal/mol |
| GTGGCGGGAAACTGCCAC (((((.(....).))))) | 60.7 °C | -54.1 kcal/mol |
| GTGGCCGAAAGGCTTCAC ((((((....)))..))) | 33.6 °C | -12.4 kcal/mol |
| GATCCGGCATCGGATC ((((((....)))))) | 64.8 °C | -45.5 kcal/mol |
| CGCGGAAGAGTCCGCG ((((((....)))))) | 62.6 °C | -36 kcal/mol |
| GAGAGAACGAAAGTTCTC (((..(((....)))))) | 52.5 °C | -14.7 kcal/mol |

| Sequence | Tm [1] | folding enthalpy [2] |
| --- | --- | --- |
| GATCTTGTGCAAGATC ((((((....)))))) | 46.4 °C | -47 kcal/mol |
| GATCGTGATGACGATC ((((((....)))))) | 54.4 °C | -37.8 kcal/mol |
| GAACGTGGAAACGCGTTC (((((.(....).))))) | 53.8 °C | -36.4 kcal/mol |
| GATAGCGAAAGCTCAATC ((((((....)))..))) | 21.7 °C | -10.4 kcal/mol |
| GACCACGGAAACATGGCC (.(((.(....).))).) | 24.4 °C | -9.89 kcal/mol |
| GATCCCGTGGGGGATC ((((((....)))))) | 60 °C | -31.9 kcal/mol |
| GTGATTCGAAAGAACCAC (((.(((....))).))) | 44.8 °C | -33.2 kcal/mol |
| GATCTATGCTTAGATC ((((((....)))))) | 44.5 °C | -35.8 kcal/mol |
| GCTGACCCGAAAGGGAGC (((..(((....)))))) | 41.8 °C | -14.7 kcal/mol |
| GGGTAACGAAAGTTTCCC (((.(((....))).))) | 50.3 °C | -43 kcal/mol |
| GATCTTTGGAAAGATC ((((((....)))))) | 42.7 °C | -31.5 kcal/mol |
| GTGACCCGAAAGGGCCAC (((.(((....))).))) | 59.5 °C | -41 kcal/mol |
| GAAGTCGAAAGACTTC ((((((....)))))) | 65.7 °C | -34.2 kcal/mol |
| GTCCAGGGAAACTTGGAC (((((.(....).))))) | 48.2 °C | -22.3 kcal/mol |
| GCCTGGCGAAAGCGACGC ((.(.((....)).).)) | 36 °C | -6.72 kcal/mol |
| GTGAGCGAAAGCTTGCAC ((((((....)))..))) | 51.4 °C | -7.82 kcal/mol |
| GCCACGCGAAAGCTTCGC ((.(.((....)).).)) | 33.6 °C | -7.03 kcal/mol |
| GGCGTGGGAAACCATGCC (((.(((....))).))) | 61.4 °C | -44.5 kcal/mol |
| GGTGGCGAAAGCCCACC ((((((....))).))) | 61.7 °C | -17.5 kcal/mol |
| GATCTCAGAGGAGATC ((((((....)))))) | 50.8 °C | -32.9 kcal/mol |
| GCCAAGAAATTGGC (((((....))))) | 52.3 °C | -21.6 kcal/mol |
| GGTCTTGGAAACAAGACC (((((((....))))))) | 64.2 °C | -45.2 kcal/mol |
| GATCGATCGATCGATC ((((((....)))))) | 57.1 °C | -57.6 kcal/mol |

| Sequence | Tm [1] | folding enthalpy [2] |
| --- | --- | --- |
| GTAGACCGAAAGGTATAC (((.(((....))).))) | 51.7 °C | -36 kcal/mol |
| GTTACGACGAAAGTCAAC (((..(((....)))))) | 25.5 °C | -12.3 kcal/mol |
| GATCTGTAACAGATC ((((((...)))))) | 48.6 °C | -33.5 kcal/mol |
| GGCCACGGAAACATGGCC (((((.(....).))))) | 53.3 °C | -49.2 kcal/mol |
| GTGCGGCGAAAGCCCAC (((.(((....)))))) | 57.6 °C | -20.7 kcal/mol |
| GATCAAGAAGTTGATC ((((((....)))))) | 43.9 °C | -28.2 kcal/mol |
| GCTTTCGAAAGAAGTAGC ((((((....)))..))) | 34 °C | -23 kcal/mol |
| GGTTTCGAAAGAAACC ((((((....)))))) | 64.2 °C | -40.8 kcal/mol |
| GGGAACCGAAAGGTACCC (((.(((....))).))) | 58.6 °C | -34.5 kcal/mol |
| GTTAACGAAAGTTACAAC ((((((....)))..))) | 25.6 °C | -12.3 kcal/mol |
| GATCTAAATTTAGATC ((((((....)))))) | 44.3 °C | -32.3 kcal/mol |
| GATCCACGAAAGTGTATC (((.(((....))).))) | 37.6 °C | -24.2 kcal/mol |
| GGTACTGAAAAGTACC ((((((....)))))) | 57.4 °C | -39.5 kcal/mol |
| GTCGGCGAAAGCCAGGAC ((((((....)))..))) | 49.9 °C | -13.7 kcal/mol |
| GGTCCCGAAAGGGATACC ((((((....)))..))) | 41.4 °C | -12.9 kcal/mol |
| GATCGGATGTCCGATC ((((((....)))))) | 56.8 °C | -38.2 kcal/mol |
| GCCTTTCGAAAGAAGGGC (((.(((....))).))) | 53.6 °C | -47.5 kcal/mol |
| GAACTTGGAAACAAGCTC ((.((((....)))).)) | 33.8 °C | -27.1 kcal/mol |
| GTCTACGAAAGTATAGAC ((((((....)))..))) | 36.2 °C | -24.4 kcal/mol |
| GTCTAACGAAAGTTGGAC (((.(((....))).))) | 52 °C | -19.8 kcal/mol |
| GTGTCCGAAAGGAGTCAC ((((((....)))..))) | 35 °C | -19.1 kcal/mol |
| GTGACCGAAAGGTATCAC ((((((....)))..))) | 39.7 °C | -14.8 kcal/mol |
| GTGAAAGGAAACTCTCAC ((((.((....)).)))) | 26.5 °C | -12.6 kcal/mol |

| Sequence | Tm [1] | folding enthalpy [2] |
| --- | --- | --- |
| GCAACCGAAAGGTTCTGC ((((((....)))..))) | 41.8 °C | -14.9 kcal/mol |
| GCGCCGGCGAAAGCCCGC (((..(((....)))))) | 55.5 °C | -15.2 kcal/mol |
| AGATTGAAAAATCT (((((....))))) | 28.9 °C | -10.8 kcal/mol |
| GTCTTCGAAAGAATGGAC ((((((....)))..))) | 27.2 °C | -14.9 kcal/mol |
| GTCATCCCGAAAGGGGAC (((..(((....)))))) | 37.8 °C | -14.1 kcal/mol |
| GTCCGCGGAAACGTGGAC ((((.((....)).)))) | 62 °C | -43.5 kcal/mol |
| GATAGGCGAAAGCCGATC (((.(((....))).))) | 55.5 °C | -16.8 kcal/mol |
| GTTGCAGGAAACTACAAC ((((.((....)).)))) | 37 °C | -27.6 kcal/mol |
| GTTCCCCGAAAGGGAAAC (((.(((....))).))) | 46.5 °C | -19.3 kcal/mol |
| GGGAAGCCGAAAGGCCCC (((..(((....)))))) | 50.6 °C | -16.3 kcal/mol |
| GTCCGACGAAAGTCGAC (((.(((....)))))) | 44.7 °C | -13.2 kcal/mol |
| GGTAGAGGAAACTCTATC (.(((((....))))).) | 37.1 °C | -26.9 kcal/mol |
| GTGCAACCGAAAGGTCAC (((..(((....)))))) | 40.1 °C | -16.6 kcal/mol |
| GATCCACGAAAGTGAATC (((.(((....))).))) | 42.4 °C | -24.2 kcal/mol |
| GATCTACTGGTAGATC ((((((....)))))) | 52.8 °C | -43.6 kcal/mol |
| GCCGCAGGAAACTACGGC ((((.((....)).)))) | 50.8 °C | -32.5 kcal/mol |
| GCCCATGGAAACGTGGGC (((((.(....).))))) | 59 °C | -38.2 kcal/mol |
| GGTGACCGAAAGGTGACC (((.(((....))).))) | 54.4 °C | -42.5 kcal/mol |
| GCGTGACGACGC ((((....)))) | 56.8 °C | -27.2 kcal/mol |
| GTCTAAACGAAAGTTGAC (((..(((....)))))) | 34.5 °C | -17.7 kcal/mol |
| GGTATCGAAAGATCCACC ((((((....)))..))) | 31.8 °C | -14.7 kcal/mol |
| CGGTCGGAAACGATGCCG ((((((....)))..))) | 38.6 °C | -22.1 kcal/mol |
| GTAGCGGAAACGCTAC ((((((....)))))) | 65.3 °C | -30.2 kcal/mol |
